Data from ChEMBL document CHEMBL1629663, “Postantibiotic effects of telavancin against 16 gram-positive organisms” (Antimicrob Agents Chemother, 2009).
In brackets after ≈: the same amount, converted by molar mass.

Columns and labels:
Streptococcus pyogenes = assay: Antimicrobial activity against Streptococcus pyogenes HMC 414 by microdilution method; format: functional
Staphylococcus aureus [1] = assay: Antimicrobial activity against heterogenous vancomycin-intermediate-, methicillin-resistant Staphylococcus aureus 873 assessed as time required to induce post antibiotic sub-MIC effect at 0.4 times MIC […] by plate counting method; format: functional
Outline: (§1)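 PAE was first induced with 10× MIC for 1 h at 35°C (inoculum about 5 × 10^6 CFU/ml, Mueller-Hinton broth) and ended by 1:1,000 dilution. Cultures were then split and given 0.2, 0.3 or 0.4× MIC, with one tube left without drug. Viable counts were taken before exposure, after dilution, then every 2 h until McFarland no. 1 turbidity. Two separate experiments, each with a new inoculum.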

Staphylococcus aureus [2] = assay: Antimicrobial activity against vancomycin-intermediate-, methicillin-resistant Staphylococcus aureus 1984 by microdilution method; format: functional
[3] = Elimination half life in healthy human at 5 mg/kg, iv; format: ADME, organism-based; set-up: dose 5 mg/kg, route intravenous; settings: in vivo, read-out: beta t1/2
Staphylococcus aureus [4] = assay: Antimicrobial activity against vancomycin-susceptible-, methicillin-resistant Staphylococcus aureus 1306 by microdilution method; format: functional
Staphylococcus aureus [5] = assay: Antimicrobial activity against vancomycin-intermediate-, methicillin-resistant Staphylococcus aureus 555 by microdilution method; format: functional
Staphylococcus aureus [6] = assay: Antimicrobial activity against vancomycin-intermediate-, methicillin-resistant Staphylococcus aureus 555 assessed as time required to induce sub-MIC effect at 0.3 times MIC […] by plate counting method; format: functional
Outline: (§2)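 SME, viable plate count method: no prior drug exposure. About 5 × 10^6 CFU/ml in Mueller-Hinton broth at 35°C received 0.2, 0.3 or 0.4× MIC, alongside a drug-free tube. Counts were taken at the start, then every 2 h until McFarland no. 1 turbidity, as log10 CFU/ml against time. Two separate experiments, each with a new inoculum.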

Enterococcus faecium [7] = assay: Antimicrobial activity against Enterococcus faecium HMC 588 by microdilution method; format: functional
Staphylococcus aureus [8] = assay: Antimicrobial activity against vancomycin-susceptible-, methicillin-resistant Staphylococcus aureus 1307 by microdilution method; format: functional
Enterococcus faecalis = assay: Antimicrobial activity against Enterococcus faecalis ATCC 29212 assessed as time required to induce post antibiotic sub-MIC effect at 0.3 times MIC […] by plate counting method; format: functional
Outline: (§3)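 Mueller-Hinton broth cultures of about 5 × 10^6 CFU/ml were pre-exposed to telavancin at 10× MIC for 1 h at 35°C, then diluted 1:1,000. Telavancin was re-added to final 0.2, 0.3 or 0.4× MIC, alongside a drug-free tube. Viable counts were taken before exposure, after dilution, then every 2 h until McFarland no. 1 turbidity. Duration comes from log10 CFU/ml-versus-time plots; two separate experiments with fresh inocula.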

Staphylococcus aureus [9] = assay: Antimicrobial activity against heterogenous vancomycin-intermediate-, methicillin-resistant Staphylococcus aureus 618 assessed as time required to induce sub-MIC effect at 0.2 times MIC exposed for 2 hrs by plate counting method; format: functional; outline: as §2
Enterococcus faecium [10] = assay: Antimicrobial activity against Enterococcus faecium HMC 588 assessed as time required to induce post antibiotic sub-MIC effect at 0.4 times MIC […] by plate counting method; format: functional; outline: as §3
Staphylococcus aureus [11] = assay: Antimicrobial activity against vancomycin-susceptible-, methicillin-resistant Staphylococcus aureus ATCC 33591 assessed as time required to induce sub-MIC effect at 0.4 times MIC exposed for 2 hrs by plate counting method; format: functional
Outline: (§4)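 Sub-MIC effect: cultures not preexposed to drug were diluted and handled as in the PA-SME procedure in Mueller-Hinton broth with final 0.2, 0.3 or 0.4× MIC, plus a drug-free control. Viable plate counts were taken every 2 h until McFarland 1 turbidity. Duration was derived from growth curves. Two experiments were run, each with a new inoculum.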

Staphylococcus aureus [12] = assay: Antimicrobial activity against heterogenous vancomycin-intermediate-, methicillin-resistant Staphylococcus aureus 873 assessed as time required to induce post antibiotic sub-MIC effect at 0.2 times MIC pre-exposed to Telavancin […] by plate counting method; format: functional; outline: as §1
Staphylococcus aureus [13] = assay: Antimicrobial activity against vancomycin-intermediate-, methicillin-resistant Staphylococcus aureus 770 assessed as time required to induce sub-MIC effect at 0.4 times MIC exposed for 2 hrs by plate counting method; format: functional; outline: as §4
Staphylococcus aureus [14] = assay: Antimicrobial activity against heterogenous vancomycin-intermediate-, methicillin-resistant Staphylococcus aureus 873 assessed as time required to induce sub-MIC effect at 0.4 times MIC […] by plate counting method; format: functional; outline: as §2
Streptococcus agalactiae [15] = assay: Antimicrobial activity against Streptococcus agalactiae HMC 5 assessed as time required to induce sub-MIC effect at 0.3 times MIC exposed for 2 hrs by plate counting method; format: functional
Outline: (§5)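 Unexposed Mueller-Hinton broth cultures (about 5 × 10^6 CFU/ml, 35°C) were handled as in the PA-SME set but without the 10× MIC pre-exposure. They were diluted 1:1,000, then given telavancin at final 0.2, 0.3 or 0.4× MIC, with a drug-free control. Viable counts were taken every 2 h until McFarland no. 1 turbidity. Effect duration comes from log10 CFU/ml-time plots; two separate experiments with new inocula.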

Staphylococcus aureus [16] = assay: Antimicrobial activity against vancomycin-intermediate-, methicillin-resistant Staphylococcus aureus 770 assessed as time required to induce sub-MIC effect at 0.2 times MIC […] by plate counting method; format: functional; outline: as §2
Staphylococcus aureus [17] = assay: Antimicrobial activity against vancomycin-intermediate-, methicillin-resistant Staphylococcus aureus 1984 assessed as time required to induce post antibiotic sub-MIC effect at 0.3 times MIC […] by plate counting method; format: functional; outline: as §1
Staphylococcus aureus [18] = assay: Antimicrobial activity against vancomycin-susceptible-, methicillin-resistant Staphylococcus aureus 1307 assessed as time required to induce sub-MIC effect at 0.3 times MIC exposed for 2 hrs by plate counting method; format: functional; outline: as §4
Streptococcus agalactiae [19] = assay: Antimicrobial activity against Streptococcus agalactiae HMC 5 assessed as time required to induce sub-MIC effect at 0.4 times MIC exposed for 2 hrs by plate counting method; format: functional; outline: as §5
Staphylococcus aureus [20] = assay: Antimicrobial activity against vancomycin-intermediate-, methicillin-resistant Staphylococcus aureus 1984 assessed as post-antibiotic effect at 10 times MIC pre-exposed to Telavancin for 1 hr by plate counting method; format: functional
Outline: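 Viable plate count method in Mueller-Hinton broth. Direct colony suspension inoculum of about 5 × 10^6 CFU/ml was exposed to 10× MIC for 1 h at 35°C in a shaking water bath, then diluted 1:1,000 to remove drug. Counts were taken before exposure, at 0 h, then every 2 h until McFarland no. 1 turbidity. PAE = T − C, the time to a 1 log10 rise versus an unexposed growth control.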

Staphylococcus aureus [21] = assay: Antimicrobial activity against vancomycin-intermediate-, methicillin-resistant Staphylococcus aureus 1287 assessed as time required to induce post antibiotic sub-MIC effect at 0.3 times MIC […] by plate counting method; format: functional; outline: as §1
Staphylococcus aureus [22] = assay: Antimicrobial activity against vancomycin-intermediate-, methicillin-resistant Staphylococcus aureus 1287 by microdilution method; format: functional
Staphylococcus aureus [23] = assay: Antimicrobial activity against vancomycin-resistant-, methicillin-resistant Staphylococcus aureus 510 assessed as time required to induce sub-MIC effect at 0.4 times MIC exposed for 2 hrs by plate counting method; format: functional; outline: as §4

With `CCCCCCCCCCNCCN[C@@]1(C)C[C@H](O[C@H]2[C@H](Oc3c4cc5cc3Oc3ccc(cc3Cl)[C@@H](O)[C@@H](NC(=O)[C@@H](CC(C)C)NC)C(=O)N[C@@H](CC(N)=O)C(=O)N[C@H]5C(=O)N[C@H]3C(=O)N[C@H](C(=O)N[C@H](C(=O)O)c5cc(O)c(CNCP(=O)(O)O)c(O)c5-c5cc3ccc5O)[C@H](O)c3ccc(c(Cl)c3)O4)O[C@H](CO)[C@@H](O)[C@@H]2O)O[C@@H](C)[C@H]1O` [TELAVANCIN] the MIC (Streptococcus pyogenes) was 0.06 µg/mL (≈ 0.0342 µM), the PAE (Staphylococcus aureus [1]) was 6.7 h and the MIC (Staphylococcus aureus [2]) was 0.25 µg/mL (≈ 0.142 µM). The half-life [3] was over 7 h, the MIC (Staphylococcus aureus [4]) was 0.12 µg/mL (≈ 0.0684 µM) and the MIC (Staphylococcus aureus [5]) was 0.5 µg/mL (≈ 0.285 µM). For the same compound, the PAE (Staphylococcus aureus [6]) was 1.7 h, the MIC (Enterococcus faecium [7]) was 0.12 µg/mL (≈ 0.0684 µM) and the MIC (Staphylococcus aureus [8]) was 0.12 µg/mL (≈ 0.0684 µM). The PAE (Enterococcus faecalis) was over 10.7 h, the PAE (Staphylococcus aureus [9]) was 0.3 h and the PAE (Enterococcus faecium [10]) was over 10 h. The PAE (Staphylococcus aureus [11]) was 2.3 h, the PAE (Staphylococcus aureus [12]) was 3.6 h and the PAE (Staphylococcus aureus [13]) was 0.8 h. The PAE (Staphylococcus aureus [14]) was 1 h, the PAE (Streptococcus agalactiae [15]) was 2.1 h and the PAE (Staphylococcus aureus [16]) was 0.7 h. The PAE (Staphylococcus aureus [17]) was over 10 h, the PAE (Staphylococcus aureus [18]) was 2.6 h and the PAE (Streptococcus agalactiae [19]) was over 10.7 h. The PAE (Staphylococcus aureus [20]) was 0.9 h, the PAE (Staphylococcus aureus [21]) was 8.6 h and the MIC (Staphylococcus aureus [22]) was 0.5 µg/mL (≈ 0.285 µM). It also gave a PAE (Staphylococcus aureus [23]) of 3.6 h.
